Source: ChEMBL document CHEMBL1629532, “Design, synthesis, and structure-activity relationships of 3-ethynyl-1H-indazoles as inhibitors of the phosphatidylinositol 3-kinase signaling pathway” (J Med Chem, 2010)
Activity calls are given as the source filed them. The rule behind the calls is not given here.

Experiments:
[1] = target: RAC-alpha serine/threonine-protein kinase (Homo sapiens) (UniProt P31749); assay: Inhibition of AKT1 by biochemical assay
[2] = target: T1, Serine/threonine-protein kinase mTOR (Homo sapiens, UniProt P42345); assay: Inhibition of mTOR by LanthaScreen Eu kinase binding assay
Method in brief: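 Eu kinase binding TR-FRET displacement with FRAP1 (mTOR) at 5 nM, kinase tracer 20 nM and Eu-anti-GST antibody 2 nM, all final. Buffer 25 mM Tris-HCl, 5 mM MgCl2, 0.02% CHAPS.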

[3] = target: T2, 3-phosphoinositide-dependent protein kinase 1 (Homo sapiens, UniProt O15530); assay: Inhibition of PDK1 by Z'-LYTE kinase activity assay
T2 sequence (O15530 whole entry): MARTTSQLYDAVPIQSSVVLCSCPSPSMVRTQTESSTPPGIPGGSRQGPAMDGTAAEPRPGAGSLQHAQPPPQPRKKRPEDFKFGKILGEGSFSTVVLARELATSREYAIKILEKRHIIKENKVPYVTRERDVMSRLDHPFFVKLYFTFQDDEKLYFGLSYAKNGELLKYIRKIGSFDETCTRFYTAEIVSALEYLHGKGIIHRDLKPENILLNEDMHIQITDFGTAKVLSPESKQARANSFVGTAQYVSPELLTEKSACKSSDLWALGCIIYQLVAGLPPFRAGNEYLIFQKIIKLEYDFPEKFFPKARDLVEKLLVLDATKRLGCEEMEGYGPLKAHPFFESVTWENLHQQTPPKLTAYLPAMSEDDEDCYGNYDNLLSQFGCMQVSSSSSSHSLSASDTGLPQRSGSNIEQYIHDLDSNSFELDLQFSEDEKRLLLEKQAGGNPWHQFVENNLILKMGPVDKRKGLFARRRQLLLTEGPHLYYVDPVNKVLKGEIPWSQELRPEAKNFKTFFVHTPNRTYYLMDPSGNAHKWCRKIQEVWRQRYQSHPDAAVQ

[4] = target: T1, Serine/threonine-protein kinase mTOR; assay: Inhibition of mTORC1 expressed in HEK293 cells assessed as PRAS40 Ser183 phosphorylation level by LanthaScreen cellular assay; format: cell-based
Method in brief: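 HEK293E cells stably expressing GFP-substrate fusions (AKT for pThr308; PRAS40 for pSer183), 20,000 per well, serum-starved overnight in low-glucose DMEM + 0.1% BSA. Lysed with 2 nM Tb-labeled phosphospecific antibody; TR-FRET read after 2 h at room temperature. IC50 by curve fitting.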

[5] = target: Phosphatidylinositol 4,5-bisphosphate 3-kinase catalytic subunit alpha isoform (Homo sapiens, UniProt P42336); assay: Inhibition of PI3Kalpha by LanthaScreen Eu kinase binding assay
Phosphatidylinositol 4,5-bisphosphate 3-kinase catalytic subunit alpha isoform, sequence (P42336 whole entry, canonical isoform): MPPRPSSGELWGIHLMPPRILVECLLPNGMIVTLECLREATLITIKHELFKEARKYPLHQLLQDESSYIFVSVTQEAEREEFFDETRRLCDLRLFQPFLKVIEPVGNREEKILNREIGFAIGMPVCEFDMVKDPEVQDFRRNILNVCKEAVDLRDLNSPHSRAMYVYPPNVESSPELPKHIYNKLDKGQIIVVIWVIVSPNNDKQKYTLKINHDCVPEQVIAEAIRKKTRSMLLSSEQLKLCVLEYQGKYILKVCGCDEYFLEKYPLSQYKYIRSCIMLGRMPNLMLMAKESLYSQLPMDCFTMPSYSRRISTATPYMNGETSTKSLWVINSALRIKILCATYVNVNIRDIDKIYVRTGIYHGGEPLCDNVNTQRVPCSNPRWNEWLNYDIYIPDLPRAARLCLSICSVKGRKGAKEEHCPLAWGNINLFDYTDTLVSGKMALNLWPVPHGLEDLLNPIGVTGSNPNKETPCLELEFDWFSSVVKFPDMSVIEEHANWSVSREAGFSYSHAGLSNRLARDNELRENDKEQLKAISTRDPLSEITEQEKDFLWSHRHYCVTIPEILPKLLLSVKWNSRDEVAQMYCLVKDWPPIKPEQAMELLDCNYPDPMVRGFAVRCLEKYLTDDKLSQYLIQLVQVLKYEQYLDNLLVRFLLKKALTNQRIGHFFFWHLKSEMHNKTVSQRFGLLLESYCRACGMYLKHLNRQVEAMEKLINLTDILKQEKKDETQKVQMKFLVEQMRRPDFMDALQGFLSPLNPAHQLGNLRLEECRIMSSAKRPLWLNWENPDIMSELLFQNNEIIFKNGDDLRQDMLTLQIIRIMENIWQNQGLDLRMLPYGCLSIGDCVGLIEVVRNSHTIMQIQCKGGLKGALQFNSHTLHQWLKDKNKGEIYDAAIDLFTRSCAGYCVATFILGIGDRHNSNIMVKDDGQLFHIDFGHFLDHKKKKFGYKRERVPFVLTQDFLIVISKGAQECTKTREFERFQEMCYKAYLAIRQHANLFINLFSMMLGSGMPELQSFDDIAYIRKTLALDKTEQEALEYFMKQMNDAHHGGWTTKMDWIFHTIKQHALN
Method in brief: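 Eu kinase binding TR-FRET assay (tracer displacement). PIK3CA/PIK3R1 at 5 nM with kinase tracer 20 nM and Eu-anti-His antibody 2 nM, all final. Buffer 25 mM Tris-HCl, 5 mM MgCl2, 0.02% CHAPS.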

[6] = target: T3, Phosphatidylinositol 4,5-bisphosphate 3-kinase catalytic subunit delta isoform (Homo sapiens, UniProt O00329); assay: Inhibition of PI3Kdelta; details: read-out: IC50
T3 sequence (O00329 whole entry): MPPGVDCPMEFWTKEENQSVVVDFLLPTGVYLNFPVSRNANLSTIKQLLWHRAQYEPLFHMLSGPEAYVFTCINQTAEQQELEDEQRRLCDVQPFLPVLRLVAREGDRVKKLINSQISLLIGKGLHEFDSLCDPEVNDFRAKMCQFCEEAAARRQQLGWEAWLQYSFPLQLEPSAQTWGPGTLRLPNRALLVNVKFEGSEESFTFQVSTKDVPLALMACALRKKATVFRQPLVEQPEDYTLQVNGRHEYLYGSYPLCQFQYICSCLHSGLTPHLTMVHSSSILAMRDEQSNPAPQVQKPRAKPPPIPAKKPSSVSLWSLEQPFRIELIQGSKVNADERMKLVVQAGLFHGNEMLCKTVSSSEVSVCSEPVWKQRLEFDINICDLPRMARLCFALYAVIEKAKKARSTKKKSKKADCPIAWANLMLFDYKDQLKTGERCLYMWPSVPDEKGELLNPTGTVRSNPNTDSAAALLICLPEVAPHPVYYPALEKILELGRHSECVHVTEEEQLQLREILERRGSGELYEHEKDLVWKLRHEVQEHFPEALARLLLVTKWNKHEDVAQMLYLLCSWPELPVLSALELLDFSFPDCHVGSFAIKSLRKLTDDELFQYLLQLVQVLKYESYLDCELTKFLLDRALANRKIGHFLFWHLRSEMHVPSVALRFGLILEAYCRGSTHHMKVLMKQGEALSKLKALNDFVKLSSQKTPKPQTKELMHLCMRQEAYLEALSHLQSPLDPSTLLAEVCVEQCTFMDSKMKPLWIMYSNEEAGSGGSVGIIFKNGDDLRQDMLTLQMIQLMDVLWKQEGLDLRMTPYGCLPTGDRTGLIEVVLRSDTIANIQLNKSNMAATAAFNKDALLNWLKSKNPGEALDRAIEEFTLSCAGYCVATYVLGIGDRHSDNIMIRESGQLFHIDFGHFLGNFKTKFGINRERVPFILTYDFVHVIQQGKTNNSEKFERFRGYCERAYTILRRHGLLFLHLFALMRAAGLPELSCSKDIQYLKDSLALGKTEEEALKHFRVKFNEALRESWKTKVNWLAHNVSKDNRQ

[7] = system: PC-3; assay: Growth inhibition of human PC3 cells after 72 hrs by ATPlite assay; format: functional; details: PC-3, 72 h
Method in brief: (§1)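 Cells seeded at about 3000 per well, grown 24 h, then given fresh medium and test compound in triplicate at 0.5 to 100µM in DMSO (0.5% final). Exposure 72 h at 37 °C, 5% CO₂. Viability measured by ATPlite luminescence and normalized to DMSO-treated controls. GI50 obtained by curve fitting. HeLa cultured in DMEM/10% FBS; MCF7, MDA-MB-231 and PC3 cultured in RPMI+GlutaMAX/10% FBS.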

[8] = system: MCF7; assay: Growth inhibition of human MCF7 cells after 72 hrs by ATPlite assay; format: functional; details: MCF7, 72 h; method in brief: as §1
[9] = system: MDA-MB-231; assay: Growth inhibition of human MDA-MB-231 cells after 72 hrs by ATPlite assay; format: functional; details: MDA-MB-231, 72 h; method in brief: as §1
[10] = target: Phosphatidylinositol 4,5-bisphosphate 3-kinase catalytic subunit gamma isoform (Homo sapiens, UniProt P48736); assay: Inhibition of PI3Kgamma
Phosphatidylinositol 4,5-bisphosphate 3-kinase catalytic subunit gamma isoform, sequence (P48736 whole entry, canonical isoform): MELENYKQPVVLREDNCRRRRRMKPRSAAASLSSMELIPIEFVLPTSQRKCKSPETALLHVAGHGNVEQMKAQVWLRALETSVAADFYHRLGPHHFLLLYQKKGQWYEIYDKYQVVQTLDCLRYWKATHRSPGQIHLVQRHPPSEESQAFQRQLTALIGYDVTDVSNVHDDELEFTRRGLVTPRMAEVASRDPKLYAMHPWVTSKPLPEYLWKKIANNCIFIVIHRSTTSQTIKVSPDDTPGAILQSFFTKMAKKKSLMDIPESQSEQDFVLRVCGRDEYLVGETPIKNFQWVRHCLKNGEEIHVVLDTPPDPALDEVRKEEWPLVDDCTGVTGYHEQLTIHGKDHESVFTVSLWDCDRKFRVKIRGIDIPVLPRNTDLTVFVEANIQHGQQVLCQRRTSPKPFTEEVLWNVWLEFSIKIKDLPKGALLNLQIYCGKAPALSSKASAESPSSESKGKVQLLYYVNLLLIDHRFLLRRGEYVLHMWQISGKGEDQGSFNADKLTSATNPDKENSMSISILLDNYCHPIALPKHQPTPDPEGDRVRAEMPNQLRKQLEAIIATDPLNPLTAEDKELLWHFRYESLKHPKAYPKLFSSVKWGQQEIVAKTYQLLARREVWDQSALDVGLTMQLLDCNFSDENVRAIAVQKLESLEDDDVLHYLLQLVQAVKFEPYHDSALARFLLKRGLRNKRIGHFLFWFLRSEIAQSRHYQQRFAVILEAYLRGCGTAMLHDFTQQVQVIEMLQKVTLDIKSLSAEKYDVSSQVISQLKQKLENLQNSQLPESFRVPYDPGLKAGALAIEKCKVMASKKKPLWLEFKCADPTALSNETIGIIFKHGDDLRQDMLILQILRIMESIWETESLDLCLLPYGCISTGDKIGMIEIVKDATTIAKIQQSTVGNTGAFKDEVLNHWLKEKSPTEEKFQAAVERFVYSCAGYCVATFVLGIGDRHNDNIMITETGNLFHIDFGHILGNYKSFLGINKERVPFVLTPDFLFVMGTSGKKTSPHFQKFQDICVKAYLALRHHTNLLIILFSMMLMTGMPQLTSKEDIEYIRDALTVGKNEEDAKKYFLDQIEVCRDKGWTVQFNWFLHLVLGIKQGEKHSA

[11] = system: Liver microsomes; assay: Metabolic stability in rat liver microsomes; format: ADME, Microsome
Method in brief: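 Rat liver microsomes (1 mg/ml protein) with 4µM compound in 50mM phosphate pH 7.2. Pre-incubated 5 min at 37.5 °C, then started with 2mM NADPH and run 1 h. Samples taken every 15 min, quenched in methanol with internal standard, analyzed by LC-MS. Duplicate runs alongside two control compounds of known half-life. Half-life reported.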

[12] = system: Plasma; assay: Metabolic stability in rat plasma assessed as compound remaining at 1 uM after 60 mins by Lc/Ms method; format: ADME, cell-free; details: 1 h
Method in brief: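 Compound at 1 µM (2.5% DMSO final) in fresh rat plasma at 37 °C. Stopped at 0, 30 and 60 min with two volumes methanol plus internal standard, then LC-MS. Percent parent remaining relative to 0 min, from peak area ratios to internal standard. Duplicate runs, with a plasma-labile positive control.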

[13] = system: HeLa; assay: Growth inhibition of human HeLa cells after 72 hrs by ATPlite assay; format: functional; method in brief: as §1

RAC-alpha serine/threonine-protein kinase (Homo sapiens), sequence (P31749 whole entry): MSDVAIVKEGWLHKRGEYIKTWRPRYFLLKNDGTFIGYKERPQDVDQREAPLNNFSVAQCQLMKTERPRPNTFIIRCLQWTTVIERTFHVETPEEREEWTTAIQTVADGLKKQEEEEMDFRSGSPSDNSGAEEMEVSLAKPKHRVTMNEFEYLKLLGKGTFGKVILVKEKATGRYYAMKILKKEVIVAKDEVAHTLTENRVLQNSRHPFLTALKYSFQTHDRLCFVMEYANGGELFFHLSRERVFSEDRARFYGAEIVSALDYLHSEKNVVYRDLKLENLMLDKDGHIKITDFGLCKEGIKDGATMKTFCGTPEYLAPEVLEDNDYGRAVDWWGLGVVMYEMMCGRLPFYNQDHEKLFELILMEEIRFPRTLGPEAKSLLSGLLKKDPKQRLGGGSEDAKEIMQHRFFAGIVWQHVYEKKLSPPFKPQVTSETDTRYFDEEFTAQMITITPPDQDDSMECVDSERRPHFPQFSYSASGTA

`FC(F)(F)c1cc(C#Cc2n[nH]c3ccccc23)cc(C(F)(F)F)c1` was tested, and the inhibition [1] was “inactive”, the IC50 [2] was > 100 µM and the IC50 [3] was > 100 µM. For the same compound, the IC50 [4] was > 100 µM and the IC50 [5] was > 100 µM.

In the case of `C(#Cc1n[nH]c2ccccc12)c1ccccn1`, the inhibition [1] is reported as “inactive”, the IC50 [2] is reported as > 100 µM and the IC50 [3] is reported as > 25 µM. The IC50 [4] was > 50 µM and the IC50 [5] was > 100 µM.

For `C(#CC1CC1)c1n[nH]c2ccccc12`, the inhibition [1] was “inactive”, the IC50 [2] was > 100 µM and the IC50 [3] was > 100 µM. The IC50 [4] was > 50 µM and the IC50 [5] was > 100 µM.

`Nc1ccccc1C#Cc1n[nH]c2ccccc12` was tested, and the inhibition [1] was “inactive”, the IC50 [2] was > 100 µM and the IC50 [3] was > 100 µM. The IC50 [4] was > 50 µM and the IC50 [5] was > 100 µM.

In the case of `Nc1ccc(C#Cc2n[nH]c3ccccc23)cc1`, the IC50 [6] is reported as > 100 µM, the GI50 [7] is reported as 2.51 µM and the inhibition [1] is reported as “inactive”. For the same compound, the IC50 [2] was 4.97 µM, the IC50 [3] was 39.2 µM and the IC50 [4] was 10.8 µM. It also gave a GI50 [8] of 3.23 µM, a GI50 [9] of 8.28 µM and an IC50 [5] of 1.05 µM. The IC50 [10] was > 100 µM.

`CN(C)CC#Cc1n[nH]c2ccccc12` was tested, and the inhibition [1] was “inactive”, the IC50 [2] was > 100 µM and the IC50 [3] was > 100 µM. The IC50 [4] was > 50 µM and the IC50 [5] was > 50 µM.

For `C(#Cc1n[nH]c2ncccc12)c1cccnc1`, the inhibition [1] was “inactive”, the IC50 [2] was 5 µM and the IC50 [3] was > 50 µM. The IC50 [4] was > 10 µM and the IC50 [5] was 9 µM.

For `Fc1cc(F)cc(C#Cc2n[nH]c3ccccc23)c1`, the inhibition [1] was “inactive”, the IC50 [2] was > 100 µM and the IC50 [3] was > 100 µM. For the same compound, the IC50 [4] was > 200 µM and the IC50 [5] was > 100 µM.

With `C(#Cc1n[nH]c2ncccc12)c1ccncc1` the inhibition [1] was “inactive”, the IC50 [3] was > 50 µM and the IC50 [5] was 3.05 µM.

In the case of `Nc1cccc(C#Cc2n[nH]c3ccccc23)c1`, the IC50 [6] is reported as > 100 µM, the GI50 [7] is reported as 2.84 µM and the inhibition [1] is reported as “inactive”. The t1/2 [11] was > 1 h, the GI50 [8] was 10.4 µM and the Stability [12] was 100%. The GI50 [13] was 5.21 µM, the GI50 [9] was 8.29 µM and the IC50 [10] was > 100 µM.

`C(#Cc1n[nH]c2ccccc12)c1ccsc1` was tested, and the inhibition [1] was “inactive”, the IC50 [2] was > 100 µM and the IC50 [3] was > 100 µM. The IC50 [4] was > 100 µM and the IC50 [5] was > 100 µM.

With `N#Cc1ccc(C#Cc2n[nH]c3ccccc23)cc1` the inhibition [1] was “inactive”, the IC50 [2] was > 100 µM and the IC50 [3] was > 100 µM. For the same compound, the IC50 [4] was > 50 µM and the IC50 [5] was > 100 µM.

In the case of `C(#CC1CCCC1)c1n[nH]c2ccccc12`, the inhibition [1] is reported as “inactive”, the IC50 [2] is reported as > 100 µM and the IC50 [3] is reported as > 100 µM. The IC50 [4] was > 50 µM and the IC50 [5] was > 100 µM.

For `C(#Cc1n[nH]c2ccccc12)c1ccccc1`, the inhibition [1] was “inactive”, the IC50 [2] was > 100 µM and the IC50 [3] was > 50 µM. The IC50 [4] was > 50 µM and the IC50 [5] was > 100 µM.

With `C(#Cc1n[nH]c2ccccc12)c1cccnc1` the GI50 [7] was 6.81 µM, the inhibition [1] was “inactive” and the IC50 [2] was > 100 µM. The IC50 [4] was > 50 µM, the GI50 [8] was 3.66 µM and the GI50 [13] was 5.21 µM. The GI50 [9] was 10.5 µM.
